According to EPA's CvTdb concentration-time database:

How the values were obtained:
human [1] = experiment: concentration in blood after dosing; negative times count back from the end of exposure; details: inhalation
In short: (§1)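 Data points giving concentration or amount against time came from published in vivo toxicokinetic studies and from two structured collections. PubMed searching, classifier screening and manual review located the studies. Most points were digitised from plot screenshots using WebPlotDigitizer, the rest were copied from tables, and all keep their reported units.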

human [2] = experiment: negative times count back from the end of exposure; details: dosed: toluene, 200 mg/m^3, inhalation, duration: 2 hr, male
In short: as §1

human [3] = experiment: concentration in blood after dosing; details: dosed: tert-amyl methyl ether
In short: as §1

rat [4] = experiment: amount in urine after dosing (umol); details: dosed: tert-amyl methyl ether, 38.4 ppm, inhalation, duration: 4 hr, F344 (Harlan Winkelmann)
human [5] = experiment: amount in urine after dosing (umol); details: dosed: tert-amyl methyl ether
In short: as §1

rat [6] = experiment: concentration in plasma after dosing
rat [7] = experiment: concentration in expired air after dosing; details: dosed: 1,1,2-trichloroethane, 501 ppm, inhalation, duration: 6 hr
rat [8] = experiment: concentration in expired air after dosing; details: dosed: 1,1,2-trichloroethane, 501 ppm, inhalation, duration: 6 hr; remark: listed apart in the source
rat [9] = experiment: concentration in lung after dosing; details: dosed: benzo[a]pyrene, inhalation, duration: 4 hr, F344

CN1CCCC1=O [N-methyl-2-pyrrolidone]
human [1], dosed: N-methyl-2-pyrrolidone, male
Details | concentration in blood [ng/mL]
0 h, 10 mg/m^3, duration: 8 hr | 470
0.8235 h, 53 mg/m^3, duration: 8 hr | 2010
0.9269 h, 80 mg/m^3, duration: 6 hr 10min | 942
0.9412 h, 10 mg/m^3, duration: 8 hr | 503
0.9412 h, 24 mg/m^3, duration: 8 hr | 701
0.986 h, 10 mg/m^3, duration: 6 hr 10min | 194
0.986 h, 40 mg/m^3, duration: 6 hr 10min | 412
1.824 h, 24 mg/m^3, duration: 8 hr | 492
1.824 h, 53 mg/m^3, duration: 8 hr | 1300
1.882 h, 10 mg/m^3, duration: 8 hr | 244
1.932 h, 10 mg/m^3, duration: 6 hr 10min | 153
1.932 h, 80 mg/m^3, duration: 6 hr 10min | 723
2.109 h, 40 mg/m^3, duration: 6 hr 10min | 346
3.765 h, 10 mg/m^3, duration: 8 hr | 139
3.765 h, 24 mg/m^3, duration: 8 hr | 277
3.765 h, 53 mg/m^3, duration: 8 hr | 757
3.823 h, 40 mg/m^3, duration: 6 hr 10min | 253
3.823 h, 80 mg/m^3, duration: 6 hr 10min | 516
4.06 h, 10 mg/m^3, duration: 6 hr 10min | 146
7.882 h, 53 mg/m^3, duration: 8 hr | 305
7.941 h, 24 mg/m^3, duration: 8 hr | 189
8 h, 10 mg/m^3, duration: 8 hr | 123
18.01 h, 80 mg/m^3, duration: 6 hr 10min | 92.6
18.25 h, 40 mg/m^3, duration: 6 hr 10min | 18.6
18.6 h, 10 mg/m^3, duration: 6 hr 10min | 55.7
19.88 h, 53 mg/m^3, duration: 8 hr | 91.4
19.94 h, 10 mg/m^3, duration: 8 hr | 85.9
19.94 h, 24 mg/m^3, duration: 8 hr | 63.9
145 s, 80 mg/m^3, duration: 6 hr 10min | 1530

human [1], dosed: N-methyl-2-pyrrolidone, male, during exposure
Details | concentration in blood [ng/mL]
-281 s, 40 mg/m^3, duration: 6 hr 10min | 645
-212 s, 24 mg/m^3, duration: 8 hr | 806
-212 s, 53 mg/m^3, duration: 8 hr | 2610
-68 s, 10 mg/m^3, duration: 6 hr 10min | 308
-4.118 h, 53 mg/m^3, duration: 8 hr | 1610
-4 h, 10 mg/m^3, duration: 8 hr | 342
-4 h, 24 mg/m^3, duration: 8 hr | 971
-3.211 h, 80 mg/m^3, duration: 6 hr 10min | 963
-3.034 h, 10 mg/m^3, duration: 6 hr 10min | 182
-3.034 h, 40 mg/m^3, duration: 6 hr 10min | 449

CCCCOCCO [2-butoxyethanol]
human [1], dosed: 2-butoxyethanol, 20 ppm, duration: 2 hr
Details | concentration in blood [nM]
0.1474 h | 4330
0.3298 h | 3310
0.4842 h | 3420
0.6526 h | 2200
1.004 h | 1410
1.326 h | 1000
1.663 h | 1090
1.986 h | 987
25 s | 7200
227 s | 4220

human [1], dosed: 2-butoxyethanol, 20 ppm, duration: 2 hr, during exposure
Details | concentration in blood [nM]
-1.916 h | 2830
-1.832 h | 2770
-1.677 h | 4530
-1.34 h | 5020
-1.018 h | 7010
-0.6807 h | 7200
-0.3438 h | 7400

ClC=C(Cl)Cl [trichloroethene]
human [1], dosed: trichloroethene, 100 ppmv, duration: 240 min, male
Details | concentration in blood [ng/mL]
0.2522 h | 634
0.3977 h | 426
0.9604 h | 198
1.911 h | 112
4.055 h | 4.16

human [1], dosed: trichloroethene, 100 ppmv, duration: 240 min, male, during exposure
Details | concentration in blood [ng/mL]
-226 s | 1170
-175 s | 1170
-3.513 h | 588
-3.022 h | 851
-2.029 h | 1100
-1.031 h | 1040

O=C(O)CNC(=O)c1ccccc1 [hippuric acid]
human [2]
Details | amount in urine after dosing [µmol/min]
3.981 h | 2.61
7.978 h | 0.699
12.06 h | 0.451
20.04 h | 0.258

Details | amount in urine after dosing [µmol/min]
human [2], -49 s, during exposure | 4.88

CCC(C)(C)O [tert-amyl alcohol]
inhalation, duration: 4 hr
Details | amount in urine | concentration in blood [nM]
human [3], 2.005 h, 3.8 ppm | – | 816
human [3], 2.034 h, 38.4 ppm | – | 7740
human [3], 3.957 h, 38.4 ppm | – | 6550
human [3], 3.966 h, 3.8 ppm | – | 480
human [3], 6.018 h, 38.4 ppm | – | 5900
human [3], 7.942 h, 38.4 ppm | – | 4140
human [3], 9.948 h, 38.4 ppm | – | 3160
human [3], 11.98 h, 38.4 ppm | – | 2850
human [3], 23.91 h, 38.4 ppm | – | 835
human [3], 78 s, 3.8 ppm | – | 960
human [3], 99 s, 38.4 ppm | – | 9530
human [5], 0.144 h, 38.4 ppm | 1.36 | –
human [5], 5.941 h, 3.8 ppm | 0.345 | –
human [5], 6.198 h, 38.4 ppm | 2.11 | –
human [5], 12.1 h, 3.8 ppm | 0.143 | –
human [5], 12.11 h, 38.4 ppm | 1.74 | –
human [5], 17.91 h, 3.8 ppm | 0.0476 | –
human [5], 18.16 h, 38.4 ppm | 0.992 | –
human [5], 24.21 h, 38.4 ppm | 0.62 | –
human [5], 30.05 h, 38.4 ppm | 0.248 | –
human [5], 36.11 h, 38.4 ppm | 0.372 | –
human [5], 248 s, 3.8 ppm | 0.119 | –

oral
Details | amount in urine | concentration in blood [nM]
human [3], 0.9886 h, 15 mg | – | 972
human [3], 1.015 h, 5 mg | – | 445
human [3], 2.032 h, 15 mg | – | 777
human [3], 2.058 h, 5 mg | – | 340
human [3], 3.046 h, 5 mg | – | 276
human [3], 3.982 h, 15 mg | – | 540
human [3], 4.006 h, 5 mg | – | 220
human [3], 6.037 h, 5 mg | – | 155
human [3], 6.041 h, 15 mg | – | 355
human [3], 8.046 h, 15 mg | – | 254
human [3], 8.067 h, 5 mg | – | 111
human [3], 9.995 h, 15 mg | – | 177
human [3], 10.02 h, 5 mg | – | 86.5
human [3], 12.03 h, 15 mg | – | 101
human [3], 12.05 h, 5 mg | – | 67.4
human [5], 0 h, 5 mg | 0.00166 | –
human [5], 0 h, 15 mg | 0.00586 | –
human [5], 6.182 h, 15 mg | 0.181 | –
human [5], 6.2 h, 5 mg | 0.176 | –
human [5], 11.93 h, 15 mg | 0.0638 | –
human [5], 11.99 h, 5 mg | 0.0598 | –
human [5], 17.98 h, 15 mg | 0.0106 | –
human [5], 18.09 h, 5 mg | 0.0183 | –

rat [4]
Details | amount in urine
5.91 h | 0.0178
11.97 h | 0.0273
17.83 h | 0.0115
23.9 h | 0.0462

human [1], dosed: tert-amyl methyl ether, duration: 4 hr, male
Details | concentration in blood [nM]
0.6509 h, 50 ppm | 17000
0.7385 h, 15 ppm | 4840
1.158 h, 50 ppm | 16000
1.169 h, 15 ppm | 4710
2.413 h, 50 ppm | 13400
2.567 h, 15 ppm | 4380
6.871 h, 50 ppm | 7280
7.192 h, 15 ppm | 2200
19.71 h, 50 ppm | 1840
19.75 h, 15 ppm | 597
141 s, 15 ppm | 5450

concentration in blood [nM], human [1], dosed: tert-amyl methyl ether, duration: 4 hr, male, during exposure
Details | -4 h | -3.999 h | -3.146 h | -3.049 h | -1.944 h | -1.922 h | -1.113 h | -1.062 h
15 ppm | 6 | – | – | 1700 | – | 3520 | – | 4030
50 ppm | – | 10 | 6060 | – | 5580 | – | 11900 | –

CCCOC(=O)c1ccc(O)cc1 [propylparaben]
concentration in plasma [ng/mL], rat [6], dosed: propylparaben, oral, male, Wistar
Details | 0.2504 h | 0.5008 h | 0.9984 h | 1.002 h | 2 h | 2.003 h | 4 h | 4.003 h | 297 s
3 mg/kg | 871 | 280 | – | 88.4 | 82.5 | – | – | – | 495
10 mg/kg | 3140 | 1720 | 466 | – | 271 | – | 23.6 | – | 1790
100 mg/kg | 8510 | 7830 | 4220 | – | 2980 | – | 495 | – | 8610
1000 mg/kg | 14100 | 17200 | – | 11500 | – | 9040 | – | 6390 | 15900

ClCC(Cl)Cl [1,1,2-trichloroethane]
concentration in expired air [ng/mL]
Details | rat [7] | rat [8]
0.1604 h | – | 149
0.3009 h | – | 215
0.4836 h | 248 | 275
0.7365 h | 321 | 258
0.9895 h | 250 | 331
1.495 h | 233 | 272
2.493 h | 201 | –
2.507 h | – | 253
3.491 h | 225 | –
3.505 h | – | 180
3.996 h | 197 | 164
4.488 h | 185 | –
4.502 h | – | 139
4.98 h | 134 | 152
6.498 h | 67.1 | 75.2
6.989 h | 42.2 | 51.8
7.481 h | 36.1 | –
7.495 h | – | 24.6
7.987 h | 21.3 | 14.7
8.985 h | 11.1 | 6.7
9.996 h | 3.53 | 5.67
10.98 h | 2.46 | 3.53
13 min | 204 | –
223 s | 110 | –

Oc1ccc2cc3ccc4cccc5ccc(c2c1)c3c45 [9-hydroxy benzo[a]pyrene]
concentration in plasma [ng/mL], rat [6], dosed: benzo[a]pyrene, duration: 4 hr, F344
Details | 0.5 h | 1 h | 2 h | 4 h
0.1 mg/m^3, inhalation, female | 0.0614 | 0.243 | 0.122 | 0.00678
0.1 mg/m^3, inhalation, male | 0.1 | 0.302 | 0.102 | 0.0105
1 mg/m^3, inhalation, female | 0.339 | 5.95 | 0.303 | 0.00674
1 mg/m^3, inhalation, male | 0.606 | 8.58 | 0.97 | 0.00272
2.5 mg/m^3, inhalation, female | 4.93 | 29.3 | 5.63 | 0.276
2.5 mg/m^3, inhalation, male | 5.6 | 33.1 | 7.14 | 0.363

concentration in lung [ng/mL], rat [9]
Details | 0.1 mg/m^3, female | 0.1 mg/m^3, male | 1 mg/m^3, female | 1 mg/m^3, male | 2.5 mg/m^3, female | 2.5 mg/m^3, male
0.05 h | 0.389 | 0.387 | 11.8 | 4.34 | 23.9 | 21.7
1 h | 3.61 | 3.82 | 15.5 | 14.2 | 52.2 | 48.1
2 h | 0.814 | 1.62 | 14.6 | 4.36 | 12.3 | 8.15
4 h | 0.209 | 0.206 | 1.6 | 2.55 | 1.49 | 3.18
